In ChEMBL document CHEMBL2062505, “Thermodynamic Investigation of Inhibitor Binding to 1-Deoxy-D-Xylulose-5-Phosphate Reductoisomerase” (ACS Med Chem Lett, 2012):

What was measured:
[1] = Inhibition of Escherichia coli DXR using DXP as substrate preincubated for 5 mins
Escherichia coli [2] = assay: Binding affinity to Escherichia coli DXR by isothermal titration […] assay in presence of 2 mM NADPH and 150 mM NaCl at 279 K and pH 7.6 and Mg2+
Outline: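 Isothermal titration calorimetry of inhibitor titrated into E. coli DXR at 279 K, pH 7.6, with 2 mM NADPH, 150 mM NaCl and Mg2+. Ka and ΔH come from fitted titration curves, with ΔG and ΔS derived from them. Kd is taken as the inverse of Ka.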

[3] = Inhibition of His6-tagged Plasmodium falciparum DXR expressed in Escherichia coli M15 using DXP as substrate preincubated for 5 mins
Plasmodium falciparum = assay: Binding affinity to His6-tagged Plasmodium falciparum DXR expressed in Escherichia coli M15 by isothermal titration […] assay in presence of 2 mM NADPH and 150 mM NaCl at 279 K and pH 7.6
Outline: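 PfDXR gene cloned into pQE30, expressed in E. coli M15, and purified as His6-tagged protein. ITC run at 279 K, pH 7.6, with 2 mM Mn2+ and 2 mM NADPH. Ka and ΔH come from curve fitting, with Kd as the inverse of Ka.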

[4] = Inhibition of Mycobacterium tuberculosis DXR using DXP as substrate preincubated for 5 mins
[5] = system: Mycobacterium tuberculosis; assay: Binding affinity to Mycobacterium tuberculosis DXR by isothermal titration […] assay in presence of 2 mM NADPH and 150 mM NaCl at 279 K and pH 7.6
Escherichia coli [6] = assay: Binding affinity to Escherichia coli DXR by isothermal titration […] assay in presence of 2 mM NADPH and 150 mM NaCl at 279 K and pH 8.5
Outline: (§1)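 Isothermal titration calorimetry of inhibitor binding to E. coli DXR, run at 279 K with 2 mM NADPH and 150 mM NaCl. Titrations were done with Mg2+ or Mn2+ present, or with no divalent metal ion. Fitted curves gave ΔH and Ka, with ΔG and ΔS derived from them. Kd was taken as the inverse of Ka.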

Escherichia coli [7] = assay: Binding affinity to Escherichia coli DXR by isothermal titration […] assay in presence of 2 mM NADPH and 150 mM NaCl at 279 K and pH 7.6; outline: as §1
Escherichia coli [8] = assay: Binding affinity to Escherichia coli DXR by isothermal titration […] assay in presence of 2 mM NADPH and 150 mM NaCl at 279 K and pH 7.6 and Mn2+
Outline: (§2)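 Heat of inhibitor binding to E. coli DXR (EcDXR) was measured by isothermal titration calorimetry and fitted to binding curves. The fit gave the association constant Ka (M–1) and ΔH, with ΔG and ΔS also reported. Kd was taken as the inverse of Ka. The divalent metal ion (Mg2+ or Mn2+) was included in the titration.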

Escherichia coli [9] = assay: Binding affinity to Escherichia coli DXR by isothermal titration […] assay in presence of 2 mM NADPH and 150 mM NaCl at 279 K and pH 8.5 and Mg2+; outline: as §2

Row | SMILES | Ki [1] | Ka (Escherichia coli [2]) | Ki [3] | Ka (Plasmodium falciparum) | Ki [4] | Ka [5] | Ka (Escherichia coli [6]) | Ka (Escherichia coli [7]) | Ka (Escherichia coli [8]) | Ka (Escherichia coli [9])
1 | O=P(O)(O)Cc1ccc(-c2ccccc2)cn1 | 420 nM | 4.83 ×10⁵ /M | 1100 nM | 4.67 ×10⁵ /M | 3200 nM | 4.44 ×10⁵ /M |  |  |  | 
2 | O=CN(O)CCC(c1ccc(Cl)c(Cl)c1)P(=O)(O)O (centres undefined) | 58 nM | 3.03 ×10⁶ /M | 15 nM | 3.13 ×10⁶ /M | 1200 nM | 2.08 ×10⁶ /M |  |  |  | 
3 | O=c1ccc(-c2ccccc2)cn1O [1-HYDROXY-5-PHENYLPYRIDIN-2(1H)-ONE] | 700 nM | 1.72 ×10⁵ /M | 14600 nM | 2.69 ×10⁵ /M | 21800 nM | 3.42 ×10⁵ /M | 2.55 ×10⁵ /M | 2.87 ×10⁵ /M |  | 
4 | O=CN(O)CCCP(=O)(O)O [FOSMIDOMYCIN] |  | 6.67 ×10⁶ /M |  | 1.28 ×10⁷ /M |  | 3.45 ×10⁶ /M |  |  | 7.35 ×10⁶ /M | 5.6 ×10⁶ /M
5 | CC(=O)N(O)CCCP(=O)(O)O [FR-900098] | 19 nM | 7.14 ×10⁶ /M | 11 nM | 1.28 ×10⁷ /M | 130 nM | 1.79 ×10⁶ /M |  |  |  | 
6 | O=P(O)(O)Cc1ccccn1 [PYRIDIN-2-YLMETHYLPHOSPHONIC ACID] | 2300 nM | 4.93 ×10⁵ /M | 3300 nM | 8.77 ×10⁵ /M | 1600 nM | 6.29 ×10⁵ /M | 4.89 ×10⁵ /M | 4.31 ×10⁵ /M |  | 
